Assay results as given in ChEMBL document CHEMBL3232963, “Discovery of a potent and selective α3β4 nicotinic acetylcholine receptor antagonist from an α-conotoxin synthetic combinatorial library” (J Med Chem, 2014).
Bridge positions count the residues as written; N and C are the ends. Square brackets hold non-standard residues; d marks the D form. Peptide text beside a SMILES is read from it. Nle = CCCC[C@H](N)C(=O)O; Nva = CCC[C@H](N)C(=O)O; Abu = CC[C@H](N)C(=O)O

target: Neuronal acetylcholine receptor; alpha3/beta4 (Rattus norvegicus) (UniProt P04757+P12392); assay: Antagonist activity at rat alpha3beta4 nAChR expressed in HEK293 cells assessed as inhibition of epibatadine-induced effect at 10 uM after 30 mins by fluorescent membrane potential assay relative to mecamylamine; format: cell-based
Procedure, shortened: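 Rat α3β4 nAChR stably expressed in HEK293 cells; crude, SPE-desalted individual peptides tested at 10 μM in HBSS with membrane potential blue dye, 30 min at 37 °C. Fluorescence change read after epibatidine (0.1 μM). Percent inhibition set against 10 μM mecamylamine taken as 100%.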

Row | SMILES | inhibition [%]
1 | CCCC[C@@H]1NC(=O)[C@H](CO)NC(=O)[C@@H]2CSSC[C@@H](C(=O)O)NC(=O)[C@@H]3CCCN3C(=O)[C@H](CCC)NC(=O)[C@H](Cc3c[nH]c4ccccc34)NC(=O)[C@H]([C@H](C)CC)NC(=O)[C@H](CSSC[C@H](NC(=O)CN)C(=O)N2)NC(=O)[C@@H]2CCCN2C(=O)[C@@H]2CCCN2C1=O | 38.9
2 | CCCC[C@@H]1NC(=O)[C@H](CO)NC(=O)[C@@H]2CSSC[C@@H](C(=O)O)NC(=O)[C@H](Cc3ccc(O)cc3)NC(=O)[C@H](CCC)NC(=O)[C@H](Cc3c[nH]c4ccccc34)NC(=O)[C@H](Cc3ccccc3)NC(=O)[C@H](CSSC[C@H](NC(=O)CN)C(=O)N2)NC(=O)[C@@H]2CCCN2C(=O)[C@@H]2CCCN2C1=O (H-GCCS[Nle]PPCFW[Nva]YC-OH; disulfide 2-8, 3-13) | 61.6
3 | CCCC[C@@H]1NC(=O)[C@H](Cc2c[nH]c3ccccc23)NC(=O)[C@H](Cc2ccccc2)NC(=O)[C@@H]2CSSC[C@H](NC(=O)CN)C(=O)N[C@@H](CSSC[C@@H](C(=O)O)NC(=O)[C@@H]3CCCN3C1=O)C(=O)N[C@@H](CO)C(=O)N[C@@H](Cc1cnc[nH]1)C(=O)N1CCC[C@H]1C(=O)N1CCC[C@H]1C(=O)N2 (H-GCCSHPPCFW[Nle]PC-OH; disulfide 2-8, 3-13) | 15.3
4 | CCCC[C@@H]1NC(=O)[C@H](CO)NC(=O)[C@@H]2CSSC[C@@H](C(=O)O)NC(=O)[C@@H]3CCCN3C(=O)[C@H](CCC)NC(=O)[C@H](Cc3c[nH]c4ccccc34)NC(=O)[C@H]([C@H](C)CC)NC(=O)[C@H](CSSC[C@H](NC(=O)CN)C(=O)N2)NC(=O)[C@H](CC)NC(=O)[C@@H]2CCCN2C1=O | 44.8
5 | CCCC[C@@H]1NC(=O)[C@H](CC)NC(=O)[C@H](Cc2ccccc2)NC(=O)[C@@H]2CSSC[C@H](NC(=O)CN)C(=O)N[C@@H](CSSC[C@@H](C(=O)O)NC(=O)[C@@H]3CCCN3C1=O)C(=O)N[C@@H](CO)C(=O)N[C@@H](Cc1cnc[nH]1)C(=O)N1CCC[C@H]1C(=O)N[C@@H](CC)C(=O)N2 (H-GCCSHP[Abu]CF[Abu][Nle]PC-OH; disulfide 2-8, 3-13) | 35.5
6 | CCC[C@@H]1NC(=O)[C@H](CC)NC(=O)[C@H]([C@H](C)CC)NC(=O)[C@@H]2CSSC[C@H](NC(=O)CN)C(=O)N[C@@H](CSSC[C@@H](C(=O)O)NC(=O)[C@@H]3CCCN3C1=O)C(=O)N[C@@H](CO)C(=O)N[C@@H](Cc1cnc[nH]1)C(=O)N1CCC[C@H]1C(=O)N[C@@H](CC)C(=O)N2 | 41.2
7 | CCCC[C@@H]1NC(=O)[C@H](Cc2c[nH]c3ccccc23)NC(=O)[C@H](Cc2ccccc2)NC(=O)[C@@H]2CSSC[C@H](NC(=O)CN)C(=O)N[C@@H](CSSC[C@@H](C(=O)O)NC(=O)[C@@H]3CCCN3C1=O)C(=O)N[C@@H](CO)C(=O)N[C@@H](CCCC)C(=O)N1CCC[C@H]1C(=O)N1CCC[C@H]1C(=O)N2 (H-GCCS[Nle]PPCFW[Nle]PC-OH; disulfide 2-8, 3-13) | 14.2
8 | CCCC[C@@H]1NC(=O)[C@H](CC)NC(=O)[C@H]([C@H](C)CC)NC(=O)[C@@H]2CSSC[C@H](NC(=O)CN)C(=O)N[C@@H](CSSC[C@@H](C(=O)O)NC(=O)[C@H](Cc3ccc(O)cc3)NC1=O)C(=O)N[C@@H](CO)C(=O)N[C@@H](CCCC)C(=O)N1CCC[C@H]1C(=O)N1CCC[C@H]1C(=O)N2 | 63.8
9 | CCCC[C@@H]1NC(=O)[C@H](CC)NC(=O)[C@H]([C@H](C)CC)NC(=O)[C@@H]2CSSC[C@H](NC(=O)CN)C(=O)N[C@@H](CSSC[C@@H](C(=O)O)NC(=O)[C@H](Cc3ccc(O)cc3)NC1=O)C(=O)N[C@@H](CO)C(=O)N[C@@H](Cc1cnc[nH]1)C(=O)N1CCC[C@H]1C(=O)N1CCC[C@H]1C(=O)N2 | 67.2
10 | CCCC[C@@H]1NC(=O)[C@H](CO)NC(=O)[C@@H]2CSSC[C@@H](C(=O)O)NC(=O)[C@H](Cc3ccc(O)cc3)NC(=O)[C@H](CCC)NC(=O)[C@H](Cc3c[nH]c4ccccc34)NC(=O)[C@H]([C@H](C)CC)NC(=O)[C@H](CSSC[C@H](NC(=O)CN)C(=O)N2)NC(=O)[C@H](CC)NC(=O)[C@@H]2CCCN2C1=O | 61.9
11 | CCCC[C@@H]1NC(=O)[C@H](CC2C=Nc3ccccc32)NC(=O)[C@H]([C@H](C)CC)NC(=O)[C@@H]2CSSC[C@H](NC(=O)CN)C(=O)N[C@@H](CSSC[C@@H](C(=O)O)NC(=O)[C@@H]3CCCN3C1=O)C(=O)N[C@@H](CO)C(=O)N[C@@H](CCCC)C(=O)N1CCC[C@H]1C(=O)N[C@@H](CC)C(=O)N2 (some centres undefined) | 51.4
12 | CCCC[C@@H]1NC(=O)[C@H](CO)NC(=O)[C@@H]2CSSC[C@@H](C(=O)O)NC(=O)[C@@H]3CCCN3C(=O)[C@H](CCC)NC(=O)[C@H](CC)NC(=O)[C@H]([C@H](C)CC)NC(=O)[C@H](CSSC[C@H](NC(=O)CN)C(=O)N2)NC(=O)[C@@H]2CCCN2C(=O)[C@@H]2CCCN2C1=O | 45.7
13 | CCCC[C@@H]1NC(=O)[C@H](CO)NC(=O)[C@@H]2CSSC[C@@H](C(=O)O)NC(=O)[C@H](Cc3ccc(O)cc3)NC(=O)[C@H](CCC)NC(=O)[C@H](CC)NC(=O)[C@H]([C@H](C)CC)NC(=O)[C@H](CSSC[C@H](NC(=O)CN)C(=O)N2)NC(=O)[C@@H]2CCCN2C(=O)[C@@H]2CCCN2C1=O | 50.9
14 | CCCC[C@@H]1NC(=O)[C@H](Cc2c[nH]c3ccccc23)NC(=O)[C@H](Cc2ccccc2)NC(=O)[C@@H]2CSSC[C@H](NC(=O)CN)C(=O)N[C@@H](CSSC[C@@H](C(=O)O)NC(=O)[C@H](Cc3ccc(O)cc3)NC1=O)C(=O)N[C@@H](CO)C(=O)N[C@@H](CCCC)C(=O)N1CCC[C@H]1C(=O)N1CCC[C@H]1C(=O)N2 (H-GCCS[Nle]PPCFW[Nle]YC-OH; disulfide 2-8, 3-13) | 60.2
15 | CCCC[C@@H]1NC(=O)[C@H](Cc2c[nH]c3ccccc23)NC(=O)[C@H]([C@H](C)CC)NC(=O)[C@@H]2CSSC[C@H](NC(=O)CN)C(=O)N[C@@H](CSSC[C@@H](C(=O)O)NC(=O)[C@H](Cc3ccc(O)cc3)NC1=O)C(=O)N[C@@H](CO)C(=O)N[C@@H](CCCC)C(=O)N1CCC[C@H]1C(=O)N[C@@H](CC)C(=O)N2 | 68.6
16 | CCC[C@@H]1NC(=O)[C@H](Cc2c[nH]c3ccccc23)NC(=O)[C@H](Cc2ccccc2)NC(=O)[C@@H]2CSSC[C@H](NC(=O)CN)C(=O)N[C@@H](CSSC[C@@H](C(=O)O)NC(=O)[C@H](Cc3ccc(O)cc3)NC1=O)C(=O)N[C@@H](CO)C(=O)N[C@@H](Cc1cnc[nH]1)C(=O)N1CCC[C@H]1C(=O)N[C@@H](CC)C(=O)N2 (H-GCCSHP[Abu]CFW[Nva]YC-OH; disulfide 2-8, 3-13) | 72.1
17 | CCCC[C@@H]1NC(=O)[C@H](CC)NC(=O)[C@H]([C@H](C)CC)NC(=O)[C@@H]2CSSC[C@H](NC(=O)CN)C(=O)N[C@@H](CSSC[C@@H](C(=O)O)NC(=O)[C@@H]3CCCN3C1=O)C(=O)N[C@@H](CO)C(=O)N[C@@H](Cc1cnc[nH]1)C(=O)N1CCC[C@H]1C(=O)N[C@@H](CC)C(=O)N2 | 36.2
18 | CCC[C@@H]1NC(=O)[C@H](CC)NC(=O)[C@H](Cc2ccccc2)NC(=O)[C@@H]2CSSC[C@H](NC(=O)CN)C(=O)N[C@@H](CSSC[C@@H](C(=O)O)NC(=O)[C@@H]3CCCN3C1=O)C(=O)N[C@@H](CO)C(=O)N[C@@H](Cc1cnc[nH]1)C(=O)N1CCC[C@H]1C(=O)N1CCC[C@H]1C(=O)N2 (H-GCCSHPPCF[Abu][Nva]PC-OH; disulfide 2-8, 3-13) | 36
19 | CCCC[C@@H]1NC(=O)[C@H](CC)NC(=O)[C@H]([C@H](C)CC)NC(=O)[C@@H]2CSSC[C@H](NC(=O)CN)C(=O)N[C@@H](CSSC[C@@H](C(=O)O)NC(=O)[C@@H]3CCCN3C1=O)C(=O)N[C@@H](CO)C(=O)N[C@@H](Cc1cnc[nH]1)C(=O)N1CCC[C@H]1C(=O)N1CCC[C@H]1C(=O)N2 | 38.1
